From ChEMBL document CHEMBL1129597, “2-[2'-(Dimethylamino)ethyl]-1,2-dihydro- 3H-dibenz[de,h]isoquinoline-1,3-diones with substituents at positions 4, 8, 9, 10, and 11. Synthesis, antitumor activity, and quantitative structure-activity relationships” (J Med Chem, 1996)

Experiments:
[1] = tested on: MCF7; test: Antitumor activity against human mammary carcinoma sensitive […] breast cell line.; assay type: functional, cell-based
[2] = tested on: L1210; test: Compound was tested for antitumor activity against l. Sensitive leukemia cell lines (L1210).; assay type: functional, cell-based; conditions: Mus musculus
Procedure, shortened: (§1)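 Murine L1210 leukemia cells, sensitive or MDR subline, in culture. Continuous drug exposure during MTT assay. Five concentrations per analogue, six determinations per concentration. The IC50 was derived.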

[3] = tested on: MCF7; test: Antitumor activity against human mammary carcinoma doxorubicin-resistant […] breast cell line.; assay type: functional, cell-based
[4] = species on record: Rattus norvegicus; test: Cardiotoxicity measured by the ATP/protein ratio compared with untreated controls using neonatal rat heart myocyte assay.; assay type: functional
Procedure, shortened: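 Neonatal rat heart myocytes exposed to drug for 1 h. The ATP/protein ratio was measured versus untreated control myocytes. IC50 is the concentration reducing this ratio to 50% of control.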

[5] = (§2) The quotient of the IC50 in the myocytes divided by the mean IC50 in the three cell lines; assay type: functional
Procedure, shortened: (§3)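 Calculated index: the myocyte IC50 divided by the mean IC50 across three tumor lines (sensitive L1210, melanoma UACC375, ovarian OVCAR3).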

[6] = tested on: A549; test: Activity against A549 cancer cell line.; assay type: functional, cell-based; conditions: Homo sapiens
[7] = tested on: WiDr; test: Activity against human colon carcinoma multi drug resistant (MDR)-WiDr cell line.; assay type: functional, cell-based
[8] = tested on: MCF7; test: Antitumor activity against human mammary carcinoma mitoxantrone-resistant […] breast cell line.; assay type: functional, cell-based
[9] = tested on: L1210; test: Antitumor activity against murine leukemia L1210 cell line.; assay type: functional, cell-based; conditions: Mus musculus; procedure, shortened: as §1
[10] = tested on: WiDr; test: Activity against human colon carcinoma sensitive WiDr cell line.; assay type: functional, cell-based
[11] = tested on: UACC-375; test: Antitumor activity against human melanoma UACC375 cell line.; assay type: functional, cell-based
Procedure, shortened: (§4)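 Cultured human tumor cells (melanoma UACC375, ovarian OVCAR3) under continuous drug exposure. Growth was read by sulforhodamine or MTT assay. Five concentrations per analogue, six determinations per concentration. IC50 values were derived from these.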

[12] = tested on: OVCAR-3; test: Antitumor activity against human ovarian OVCAR-3 cell lines.; assay type: functional, cell-based; procedure, shortened: as §4
[13] = tested on: L1210; test: Antitumor activity against sensitive L1210 murine leukemia cell lines.; assay type: functional, cell-based; conditions: Mus musculus; procedure, shortened: as §1
[14] = tested on: WiDr; test: Compound was tested for antitumor activity against The compound tested for activity against Human colon carcinoma sensitive WiDr cell line.; assay type: functional, cell-based
[15] = as §2; assay type: ADME, cell-based; conditions: myocytes versus three cell lines; read-out: Toxicity ratio; procedure, shortened: as §3
[16] = tested on: MCF7; test: Compound was tested for antitumor activityHuman mammary carcinoma Doxorubicin resistant […] breast cell line.; assay type: functional, cell-based; conditions: Homo sapiens
[17] = tested on: L1210; test: Compound was tested for antitumor activity against Murine leukemia cell line (L1210).; assay type: functional, cell-based; conditions: Mus musculus; procedure, shortened: as §1

Row | Compound | IC50 [1] [nM] | IC50 [2] [nM] | IC50 [3] [nM] | IC50 [4] [nM] | Toxicity ratio [5] | IC50 [6] [nM] | IC50 [7] [nM] | IC50 [8] [nM] | IC50 [9] [nM] | IC50 [10] [nM] | IC50 [11] [nM] | IC50 [12] [nM] | IC50 [13] [nM] | IC50 [14] [nM] | selectivity ratio [15] | IC50 [16] [nM] | IC50 [17] [nM]
1 | CN(C)CCN1C(=O)c2cccc3cc4cc(O)ccc4c(c23)C1=O | 13 | 5.4 | 20 | 404 | 40.4 | 7.1 | 20 | 17 | 6.7 | 17 | 4 | 22 |  |  |  |  | 
2 | CCOc1ccc2cc3cccc4c3c(c2c1)C(=O)N(CCN(C)C)C4=O | 32 |  | 100 | 11300 | 188 | 61 | 120 | 15 | 50 |  | 77 | 77 | 25 | 100 |  |  | 
3 | CN(C)CCN1C(=O)c2cccc3cc4c(Cl)cccc4c(c23)C1=O | 60 |  | 80 | 1030 |  | 22 | 110 | 19 | 18 | 20 | 77 | 39 |  |  | 22.8 |  | 
4 | CN(C)CCN1C(=O)c2c(O)ccc3cc4ccccc4c(c23)C1=O | 1200 |  |  | > 135000 | >20 | 820 | 4700 | 1500 |  | 2220 | 7550 | 5500 | 6740 |  |  | 2800 | 14800
